# According to the M2OR odorant receptor database:
# Molecular target: T1, OR1A1 (Homo sapiens) (UniProt Q9P1Q5)
# T1 sequence (whole entry): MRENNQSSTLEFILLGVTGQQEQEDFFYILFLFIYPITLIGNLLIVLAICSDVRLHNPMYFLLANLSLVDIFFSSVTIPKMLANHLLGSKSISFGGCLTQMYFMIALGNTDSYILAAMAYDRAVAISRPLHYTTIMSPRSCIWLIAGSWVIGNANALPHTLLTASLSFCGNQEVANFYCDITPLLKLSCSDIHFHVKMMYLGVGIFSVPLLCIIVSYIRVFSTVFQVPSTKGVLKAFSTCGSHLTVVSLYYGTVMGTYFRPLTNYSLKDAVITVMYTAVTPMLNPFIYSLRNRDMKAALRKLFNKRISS
# Conditions: stereoisomer not certain
# Method in brief: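 Each receptor–molecule pair is labelled responsive or non-responsive (inactive) according to whether the original authors judged the measured signal statistically different from baseline. The data were taken from the main text and supplementary material of published papers and checked for typos and inconsistencies. Assay methods differed by source, with transient luciferase assays in mammalian cell lines being common.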
# 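Also: active if original authors judged signal statistically different from baseline.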
smiles,measurement,value
CCCCCC(=O)OCC,odorant receptor agonist call,active
